High-throughput results deposited in PubChem by several laboratories.
HSP90 refold inh: blocks HSP90-mediated luciferase refolding in reticulocyte lysate. Rabbit reticulocyte lysate, luciferase refolding luminescence, 3 h. inhibition, % at 5.6 µM. 290,000 compounds, 0.91% hits. AID 1789;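 active means inhibition above the screen-wide mean plus 3 SD, computed separately per campaign, cut at about 16% in these data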;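 further: inhibitors lower the luminescence because luciferase stays unfolded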
STAT3 activator: increases IL-6 driven STAT3 reporter signal | 190,000 compounds, 0.91% hits | U3A cells, IL-6 STAT3-luciferase reporter, luminescence; 100% = signal with IL-6 EC80 alone | activation (% of control), % at 5.6 µM;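 active means activation above the screen-wide mean of compound activation plus 3 SD, cut at about 130% in these data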
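Test system: Human STAT1-deficient U3A cells with stable STAT3-luciferase reporter | Also added: Interleukin-6, 33 ng/mL | Timing: Compound pre-incubation 1 h before IL-6, then 6 h stimulation at 37 °C | Technique: Luciferase reporter luminescence | Read-out: Percent of IL-6-only median luminescence | Benchmarks: IL-6-only wells as 100% reference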
STAT1 blocker: reduces IFN-gamma driven STAT1 reporter signal. 200,000 compounds, 0.35% hits. NIH 3T3 STAT1-luciferase reporter, luminescence. inhibition, % at 5.5 µM;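 active means inhibition above a set limit, the mean inhibition across all tested compounds plus 3 SD, cut at about 34% in these data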
PPC-1+TRAIL kill: PPC-1 cancer cell killing with TRAIL present; PPC-1 cells + TRAIL, ATPLite viability luminescence; cell killing (% activity), % at 4 µM or 5 µM; 220,000 compounds, 0.41% hits; AID 1443;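 active means cell killing above 50% in the first pass at 4 µM, then a duplicate retest at 5 µM averaging 50% or more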
STAT3 inh: inhibitors of IL-6 induced STAT3 signaling; U3A cells, IL-6 STAT3-luciferase reporter, luminescence; host cell line lacks STAT1; inhibition, % at 5.5 µM; 190,000 compounds, 0.89% hits; AID 862;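 active means inhibition above the mean inhibition across all screened compounds plus 3 SD, cut at about 44% in these data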
C8 TRAIL sens: caspase-8 TRAIL sensitization | AID 624354 | NB7+C8 cells + TRAIL, ATPlite viability luminescence | inhibition (viability loss, TRAIL sensitization), % at 10 µM | 360,000 compounds, 1% hits;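 active means compounds causing at least 50% loss of cell viability in the single-dose screen, relative to plate controls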
Numbers stand for hits; - = inactive; . = not tested or not shown. An excerpt weighted towards active compounds, which were near 2.3% of everything screened.

SMILES	HSP90 refold inh	STAT3 activator	STAT1 blocker	PPC-1+TRAIL kill	STAT3 inh	C8 TRAIL sens
CC(=O)Nc1ccc(NC(=O)/C=C/c2ccc3c(c2)OCO3)cc1	-	-	-	-	-	-
COc1ccc(/C=C2\CCCC3C2=NN(C(=O)COC(=O)CNC(=O)c2ccccc2)C3c2ccc(OC)cc2)cc1 (stereo not given)	-	-	-	-	-	59
CCC1CCCCN1C(=O)COC(=O)c1cccs1 (stereo not given)	.	.	.	.	.	-
CCCn1c2c(c(O)c(C(=O)Nc3ccccc3)c1=O)CCCC2	-	133.2	-	-	-	-
COc1ccc(-c2cn3ccccc3n2)cc1[N+](=O)[O-]	-	-	-	-	-	61
C#CCN(C[C@@H]1[C@@H](OC(=O)Nc2cccs2)[C@@H](OC(=O)Nc2cccs2)Cn2c(=O)ccc(=O)n21)S(=O)(=O)c1ccc(C)cc1	.	.	.	.	.	86
CN(CC(=O)Nc1ccc(F)cc1)C(=O)C1CCCC1	.	.	.	.	.	-
CCN1/C(=C/c2ccc3ccccc3[n+]2CCCS(=O)(=O)[O-])C=Cc2cc(C)ccc21	-	.	.	.	.	-
COc1ccc(-c2nsc3c(SCc4ccccc4)ncnc23)cc1	-	-	-	-	-	-
COc1ccc(OCc2cccc(C(=O)O)c2)cc1	.	.	.	-	.	61.9
Brc1ccccc1OCCCN1CCCCCC1	-	-	-	-	-	-
Oc1ccccc1C=NNc1nc2ccccc2s1	.	.	.	.	.	-
Cc1csc(NC(=O)Nc2ccc(Cl)cc2)n1	-	-	-	-	-	-
CC(C(=O)Nc1ccccn1)N1C(=O)C2C3C=CC(C3)C2C1=O (stereo not given)	-	-	-	-	-	-
COc1cccc(NC(=O)CN2C(=O)NC(C)(CC(C)C)C2=O)c1 (stereo not given)	-	-	-	-	-	-
COc1cc(/C=N/NC(=O)c2cccc([N+](=O)[O-])c2)cc(OC)c1O	-	-	-	-	-	-
CC(C)C[C@H](NC(=O)CCCn1nnc2ccccc2c1=O)C(=O)O	-	.	.	-	.	-
Cc1ccc2[nH]cc(C(=O)CN3CCC4(CC3)OCCO4)c2c1	-	-	-	-	-	-
COc1ccc2nc(Nc3ccccc3)sc2c1	-	-	-	-	-	52.4
CCCn1c(NC(=O)c2ccc(C)cc2)nc2ccccc21	-	-	-	-	-	-
Cc1cc(C)cc(NC(=S)NCc2ccc(S(N)(=O)=O)cc2)c1	-	-	-	-	-	-
Cc1cc(/C=C(\C#N)C(=O)O)c(C)n1-c1ccc(Br)cc1	-	.	.	-	.	-
CC(=O)NC1C(=O)N(CCN2CCOCC2)c2ccc(Cl)cc21 (stereo not given)	-	.	.	.	.	-
O=C(Cc1csc(NC(=O)Nc2ccc(Cl)cc2)n1)NCc1ccccn1	.	.	.	.	.	54
Cc1nc(-c2ccc(NC(=O)c3ccc(Br)o3)cc2)cs1	-	.	.	.	.	55
SMILES	HSP90 refold inh	STAT3 activator	STAT1 blocker	PPC-1+TRAIL kill	STAT3 inh	C8 TRAIL sens
Cc1cc(NC(=O)c2ccc(C(C)(C)C)cc2)no1	.	.	.	.	.	69.9
CCOC(=O)c1ccc2nc(Nc3nc4ccc(F)cc4s3)sc2c1	-	-	43.0	-	73.4	-
CCOC(=O)c1sc(=NC(=O)c2ccc(F)cc2)n(C)c1C	-	.	.	.	.	-
Cc1cc(C)cc(C(=O)NCCn2cc(SCC(=O)N3CCOCC3)c3ccccc32)c1	-	-	-	-	-	-
Cc1cc(C(=O)Oc2cccnc2)ccc1[N+](=O)[O-]	-	-	-	-	-	-
Cc1cccc(/C(N)=N/OC(=O)c2ccncc2)c1	-	.	.	.	.	-
CCN(CC)CCn1c2ccccc2c2cnc(N)c(C#N)c21	-	168.7	-	-	-	-
CN(CC(=O)Nc1cccc(S(=O)(=O)N2CCCC2)c1)CC(=O)Nc1ccc(Cl)c(C(F)(F)F)c1	.	.	.	.	.	-
Cn1c2ccccc2c(=O)c2c(=O)n(-c3ccccc3)c(C3CCCCC3)nc21	-	134	-	-	-	-
COc1ccc(/C=C/c2nnc(NC(=O)COc3ccccc3)s2)cc1	-	.	.	-	.	-
Cn1cc(/C=N/n2cnc3scc(-c4ccc(Cl)cc4)c3c2=O)c2ccccc21	-	135	-	-	-	-
CC(C)c1ccc(-n2c(-c3ccccc3)c[n+]3c2CCc2ccccc2-3)cc1	-	-	40	-	80	53
CN(C)CCCNC(=O)C[C@H]1C[C@H](C(=O)N2CCCCC2)[C@@]2(CCc3ccccc3)c3[nH]c4ccc(Cl)cc4c3CCN2C1=O	.	.	.	.	.	66.2
C/C(=N\Nc1nncc2ccccc12)c1ccc(OCC(=O)N(C)C)cc1	-	.	.	.	.	-
CC(C)(C)c1ccc(C2CC2C(=O)N/N=C\c2ccc[nH]2)cc1 (stereo not given)	-	-	46	-	71	65
CN1/C(=C\C(=O)c2cccs2)Sc2ccccc21	-	-	-	-	-	64
COc1ccc(N2CC(C(=O)Nc3nnc(SCc4ccccn4)s3)CC2=O)cc1 (stereo not given)	-	-	-	-	-	-
Fc1ccc(-c2csc(Nc3ccccn3)n2)c(F)c1	-	.	.	.	.	56.5
Cc1ccc(C)c(NC(=O)CSc2nnc(CCNC(=O)OC(C)(C)C)o2)c1	-	-	-	-	-	-
NS(=O)(=O)c1ccc(NS(=O)(=O)c2cccs2)cc1	-	-	-	-	-	-
COc1ccc(C=CC(O)CCN2CCC3CCC(C3)C2)cc1 (stereo not given)	.	.	.	.	.	-
CCOC(=O)C1=CCN(S(=O)(=O)c2ccccc2Cl)C1c1cccc(F)c1 (stereo not given)	.	.	.	.	.	70.9
COC(=O)CC1C(=O)NCCN1C(=O)Nc1ccc(Cl)cc1 (stereo not given)	-	-	-	-	-	-
Cc1ccc(NC(=O)c2cc(N3C(=O)C4CC=CCC4C3=O)ccc2N2CCOCC2)cc1Cl (stereo not given)	-	-	-	-	-	-
O=C1N=C(N2CCCCC2)S/C1=C\c1ccc(Br)cc1	-	.	.	.	.	-
SMILES	HSP90 refold inh	STAT3 activator	STAT1 blocker	PPC-1+TRAIL kill	STAT3 inh	C8 TRAIL sens
C=C(C)[C@@H]1C2=CC(C(=O)OC)=C(C[C@H](C(=C)C)[C@H]3O[C@H]3C3=C[C@H]1OC3=O)O2	.	.	.	.	.	77
Cc1ccc(C(N)=Nc2ccccc2)cc1	-	.	.	-	.	-
COc1cc(-c2c(C#N)c(N)nc3c2c(C)nn3-c2ccc(C)c(C)c2)cc(OC)c1OC	-	135	-	-	-	-
S=c1nc[nH]c2nc[nH]c12	-	.	.	.	.	71.0
Oc1ccc(-c2n[nH]c(C(F)(F)F)c2-c2ccccc2)c(O)c1	-	-	41	-	72	-
CCOc1ccc(NC(=O)Nc2cccnc2)cc1	-	-	-	-	-	58
c1ccc2[nH]c(-c3ccc4c(c3)OCO4)nc2c1	.	.	.	.	.	71.8
N/C(=N\NC(=O)c1cccc(F)c1)c1cc2ccccc2oc1=O	-	.	.	-	.	-
CCOc1ccc(Nc2cc(=O)[nH]c(=O)[nH]2)cc1	-	.	.	.	.	-
COc1cc(OC)cc(C(=O)O/N=C(\N)c2ccccn2)c1	-	.	.	-	.	-
O=C(N/N=C/c1ccc(O)c2ncccc12)c1cccc(Br)c1	-	-	-	-	-	55.5
Cc1onc(-c2ccccc2Cl)c1C(=O)O/N=C(\N)c1cccc([N+](=O)[O-])c1	.	.	.	.	.	87.5
COC(=O)CSc1nnc(NC(=O)/C=C\c2ccc3c(c2)OCO3)s1	-	-	-	-	-	53
